Data set [1] is described as follows: Area under plasma concentration curve of the compound upon i.v. dose of 1 mg/kg in rats. Format: ADME, organism-based. On the set-up: dose 1 mg/kg, route intravenous. Conditions: rat, in vivo, iv.
Data set [2] is described as follows: Area under plasma concentration curve of the compound upon p.o. dose of 1 mg/kg in rats. In kind it is ADME, organism-based. Also noted: dose 1 mg/kg, route oral. Conditions: rat, in vivo, po.
Data set [3] can be described thus: Oral bioavailability in rat (dose 1 mg/kg). In kind it is ADME, organism-based. The following applies: in vivo.
The nature of data set [4]: Plasma clearance upon i.v. dose of 1 mg/kg in rats. Also noted: dose 1 mg/kg, route intravenous. In kind it is ADME, organism-based. The following applies: rat, iv.
Data set [5] is described as follows: Terminal half life upon p.o. dose of 1 mg/kg in rats. In kind it is ADME, organism-based. Also noted: dose 1 mg/kg, route oral. Conditions: rat, in vivo, po.
A short description of data set [6]: Terminal half life upon i.v. dose of 1 mg/kg in rats. Format: ADME, organism-based. Also noted: dose 1 mg/kg, route intravenous. Conditions: rat, in vivo, iv.
In data set [7] the target is Histamine H3 receptor (Rattus norvegicus, UniProt Q9QYN8). The data set is described as follows: In vitro binding affinity for rat histamine H3 receptor using [3H]N-alpha-methylhistamine. The procedure, abridged: (§1)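 Radioligand binding used membranes from cells transfected with cloned human or rat H3 receptors.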
Sequence of Histamine H3 receptor (Rattus norvegicus, UniProt Q9QYN8) (Q9QYN8 whole entry): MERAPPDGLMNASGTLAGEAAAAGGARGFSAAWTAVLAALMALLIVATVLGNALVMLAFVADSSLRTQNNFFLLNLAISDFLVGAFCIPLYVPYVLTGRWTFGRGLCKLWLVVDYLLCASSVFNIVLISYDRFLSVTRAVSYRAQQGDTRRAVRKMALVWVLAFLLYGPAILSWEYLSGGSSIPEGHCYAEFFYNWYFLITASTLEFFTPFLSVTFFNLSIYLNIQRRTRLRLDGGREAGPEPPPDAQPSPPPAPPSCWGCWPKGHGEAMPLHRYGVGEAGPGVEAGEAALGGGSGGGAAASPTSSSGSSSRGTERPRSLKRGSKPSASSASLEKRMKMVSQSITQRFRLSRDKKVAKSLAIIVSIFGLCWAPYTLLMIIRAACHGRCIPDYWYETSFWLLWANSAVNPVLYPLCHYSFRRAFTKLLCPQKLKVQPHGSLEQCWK
For data set [8], the target named is Histamine H3 receptor (Homo sapiens, UniProt Q9Y5N1). The data set is described as follows: In vitro binding affinity for human histamine H3 receptor using [3H]N-alpha-methylhistamine. An outline of the steps: as §1
Sequence of Histamine H3 receptor (Homo sapiens, UniProt Q9Y5N1) (Q9Y5N1 whole entry): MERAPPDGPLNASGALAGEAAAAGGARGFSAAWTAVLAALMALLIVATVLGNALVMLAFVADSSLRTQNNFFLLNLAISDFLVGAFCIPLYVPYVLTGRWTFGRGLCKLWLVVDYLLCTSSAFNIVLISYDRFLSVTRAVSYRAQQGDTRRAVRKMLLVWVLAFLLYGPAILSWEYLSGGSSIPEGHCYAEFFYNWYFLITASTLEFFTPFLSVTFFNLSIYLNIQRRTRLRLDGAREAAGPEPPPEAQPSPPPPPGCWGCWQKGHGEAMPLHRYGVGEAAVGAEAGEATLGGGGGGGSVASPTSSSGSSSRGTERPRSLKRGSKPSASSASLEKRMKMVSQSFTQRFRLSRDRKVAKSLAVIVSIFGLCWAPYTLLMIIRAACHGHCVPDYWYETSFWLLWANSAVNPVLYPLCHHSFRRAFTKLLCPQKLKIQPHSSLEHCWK
Data set [9] can be described thus: Maximum plasma concentration upon p.o. dose of 1 mg/kg in rats. On the set-up: dose 1 mg/kg, route oral. Format: ADME, organism-based. Conditions: rat, po.

We go through 30 molecules from ChEMBL document CHEMBL1141118, “Synthesis and SAR of 5-amino- and 5-(aminomethyl)benzofuran histamine H3 receptor antagonists with improved potency” (J Med Chem, 2005).

The AUC is the area under the concentration-time curve, a measure of exposure. One may read the bioavailability as dose-corrected exposure relative to a reference, in per cent. The low end stands for little systemic uptake, the high end for much systemic uptake. As a reminder, the clearance is the volume of plasma or blood freed of the substance per unit of time. What is called half-life is the time needed for the level to fall by half in the phase considered. Higher therefore signals slow decline. Broadly, the Ki is the equilibrium dissociation constant of an inhibitor or competing ligand from its target. A high value points to lower affinity. Broadly, the Cmax is the maximum level reached in the sampled fluid or tissue.

Consider `C[C@@H]1CCCN1CCc1cc2cc(CNc3ncccn3)ccc2o1`, for which the figures for the AUC in data set [1] and in [2] were 350 ng·h/mL and 72.1 ng·h/mL, respectively. Moreover, the bioavailability in [3] was 20.6%. In addition, the clearance in [4] is 47.7 mL/min/kg. The half-life in data set [5] was 1.7 h; in data set [6], 1 h. Also, the Ki in [7] is 3.27 nM; in [8], 0.84 nM. The molecule further yielded a Cmax in data set [9] of 34.5 ng/mL.

On to `Cc1ccc(C#N)c(Nc2ccc3oc(CCN4CCC[C@H]4C)cc3c2)n1`, for which the Ki in [7] amounted to 17.9 nM; in data set [8] it was 2.98 nM.

Regarding `C[C@@H]1CCCN1CCc1cc2cc(Nc3ncccn3)ccc2o1`, the figures for the Ki in data set [7] and in [8] were 2.01 nM and 0.31 nM, respectively.

With `C[C@@H]1CCCN1CCc1cc2cc(Nc3ccc([N+](=O)[O-])cn3)ccc2o1`, the Ki in data set [7] came to 0.11 nM; in [8] it was 0.05 nM.

As to `C[C@@H]1CCCN1CCc1cc2cc(Nc3ccc(C#N)cc3)ccc2o1`, the inhibition constant Ki in [7] came to 1.35 nM; in [8], 0.27 nM.

Turning to `C[C@@H]1CCCN1CCc1cc2cc(CNc3cccc(C#N)c3)ccc2o1`, the Ki in [7] amounted to 1.18 nM; in data set [8], 0.4 nM.

On to `C[C@@H]1CCCN1CCc1cc2cc(CNc3nccnc3C#N)ccc2o1`, for which the Ki in [7] came out at 3.96 nM; in data set [8], 1.04 nM.

`C[C@@H]1CCCN1CCc1cc2cc(CNc3ncc(Br)cn3)ccc2o1`: the Ki in [7] was determined as 4.02 nM; in data set [8], 1.22 nM.

For `CCc1cnc(NCc2ccc3oc(CCN4CCC[C@H]4C)cc3c2)nc1`, the area under the curve (AUC) in data set [1] came to 210 ng·h/mL; in data set [2], 18.9 ng·h/mL. The molecule further came in with a bioavailability in [3] of 9%. Also, in [4], the clearance is 79.8 mL/min/kg. Further, in [6], the half-life is 1.7 h. In addition, the Ki in [7] came to 0.58 nM; in [8], 0.33 nM. For the same molecule, the Cmax in data set [9] came to 7.1 ng/mL.

Regarding `C[C@@H]1CCCN1CCc1cc2cc(Nc3cncnc3)ccc2o1`, the area under the curve (AUC) is 35.9 ng·h/mL in data set [1] and 0 ng·h/mL in data set [2]. This molecule also displayed a bioavailability in data set [3] of 0%. In data set [4], this molecule showed a clearance of 475 mL/min/kg. Moreover, the half-life in data set [6] is 0.3 h. Also, the Ki in data set [7] came to 0.27 nM; in data set [8] it was 0.08 nM.

For `C[C@@H]1CCCN1CCc1cc2cc(Nc3ncccc3[N+](=O)[O-])ccc2o1`, the Ki in data set [7] came out at 0.35 nM; in data set [8], 0.14 nM.

Turning to `C[C@@H]1CCCN1CCc1cc2cc(CNc3cnccn3)ccc2o1`, the Ki came out at 0.8 nM in [7] and 0.29 nM in [8].

As for `C[C@@H]1CCCN1CCc1cc2cc(CNc3ccc(C#N)cn3)ccc2o1`, the inhibitory constant (Ki) in [7] was 1.42 nM; in data set [8], 0.34 nM.

Take `C[C@@H]1CCCN1CCc1cc2cc(-c3ccc(C#N)cc3)ccc2o1`: the AUC in data set [1] came out at 667 ng·h/mL; in [2] it was 426 ng·h/mL. This molecule registered a bioavailability in [3] of 61.8%. The clearance in data set [4] was found to be 25.7 mL/min/kg. For the same molecule, the values for the half-life in data set [5] and in data set [6] were 6.7 h and 5.7 h, respectively. In [9], this molecule yielded a Cmax of 39.6 ng/mL.

As to `C[C@@H]1CCCN1CCc1cc2cc(CNc3ccc([N+](=O)[O-])cn3)ccc2o1`, the figures for the Ki in data set [7] and in data set [8] were 1.19 nM and 0.3 nM, respectively.

With `C[C@@H]1CCCN1CCc1cc2cc(Nc3ccccc3[N+](=O)[O-])ccc2o1`, the Ki is 0.87 nM in [7] and 0.22 nM in data set [8].

On to `C[C@@H]1CCCN1CCc1cc2cc(CNc3ccccc3[N+](=O)[O-])ccc2o1`, for which the inhibition constant Ki came out at 0.87 nM in data set [7] and 0.31 nM in data set [8].

As to `C[C@@H]1CCCN1CCc1cc2cc(CNc3ccc([N+](=O)[O-])cc3)ccc2o1`, the figures for the Ki in data set [7] and in data set [8] were 2.12 nM and 0.74 nM, respectively.

For `C[C@@H]1CCCN1CCc1cc2cc(CNc3ccc(Cl)nn3)ccc2o1`, the values for the Ki in data set [7] and in data set [8] were 1.58 nM and 0.31 nM, respectively.

Regarding `C[C@@H]1CCCN1CCc1cc2cc(CNc3ccc(C(=O)C(F)(F)F)cc3)ccc2o1`, the values for the Ki in [7] and in data set [8] were 2.36 nM and 0.74 nM, respectively.

For the molecule `C[C@@H]1CCCN1CCc1cc2cc(CNc3ncc([N+](=O)[O-])s3)ccc2o1`, the Ki in data set [7] turned out to be 0.68 nM; in [8], 0.19 nM.

`C[C@@H]1CCCN1CCc1cc2cc(Nc3cccc(C#N)c3)ccc2o1`: the Ki in data set [7] amounted to 1.47 nM; in data set [8], 0.29 nM.

Take `C[C@@H]1CCCN1CCc1cc2cc(CNc3cncnc3)ccc2o1`: the values for the Ki in [7] and in [8] were 2.51 nM and 0.69 nM, respectively.

With `CCc1cnc(Nc2ccc3oc(CCN4CCC[C@H]4C)cc3c2)nc1`, the exposure (AUC) in data set [1] turned out to be 355 ng·h/mL; in data set [2] it was 103 ng·h/mL. The molecule further registered a bioavailability in [3] of 29%. Moreover, the clearance in data set [4] is 47 mL/min/kg. The half-life in [5] was 4.8 h; in [6] it was 3.7 h. In addition, the results for the Ki in data set [7] and in data set [8] were 2.51 nM and 0.62 nM, respectively. This molecule displayed a Cmax in data set [9] of 16.2 ng/mL.

For the molecule `C[C@@H]1CCCN1CCc1cc2cc(CNc3cc(C#N)nc(C#N)c3)ccc2o1`, the results for the inhibition constant Ki in data set [7] and in [8] were 0.4 nM and 0.13 nM, respectively.

In the case of `C[C@@H]1CCCN1CCc1cc2cc(CNc3ncccc3[N+](=O)[O-])ccc2o1`, the inhibition constant (Ki) in data set [7] stood at 2.71 nM; in data set [8], 0.43 nM.

With `C[C@@H]1CCCN1CCc1cc2cc(Nc3cnccn3)ccc2o1`, the inhibition constant (Ki) came to 0.38 nM in data set [7] and 0.11 nM in data set [8].

For the molecule `C[C@@H]1CCCN1CCc1cc2cc(CNc3ncccc3C#N)ccc2o1`, the inhibitory constant (Ki) in data set [7] was 1.92 nM; in data set [8], 0.74 nM.

For `C[C@@H]1CCCN1CCc1cc2cc(Nc3ccc(C(F)(F)F)cn3)ccc2o1`, the inhibition constant Ki amounted to 2.76 nM in data set [7] and 0.54 nM in data set [8].

As to `C[C@@H]1CCCN1CCc1cc2cc(CNc3ncc([N+](=O)[O-])cc3[N+](=O)[O-])ccc2o1`, the Ki in data set [7] came to 2.88 nM; in data set [8] it was 0.71 nM.
